Measurements from different studies.
Each line is one published result; the experiments were not run side by side. Values after ≈ are worked out from the molar mass of the structure shown.

| SMILES | target or system | test | test system | conditions | endpoint | result |
| --- | --- | --- | --- | --- | --- | --- |
| C=CC(=O)NC1CCN(c2ncc3ncnc(Nc4ccc(Oc5ccc6c(c5)ncn6C)c(C)c4)c3n2)CC1 | SNU-216 | cell growth or viability | – | – | EC50 | 10.2 nM |
| O=C(NC(=S)Nc1ccccc1O)c1ccco1 | Leishmania major | parasite growth, resazurin | – | promastigote | IC50 | 6080 nM |
| O=C(N[C@H](CO)[C@H](O)c1ccc([N+](=O)[O-])cc1)C(Cl)Cl | Vibrio alginolyticus | microbial growth | – | 24 h | MIC | 1.25 to 2.5 µM (≈ 0.404 to 0.808 µg/mL) |
| C[C@@H]1CC[C@@H]([C@](C)(O)CNCc2ccc(F)cc2)[C@H](OCc2ccccc2)C1 | HeLa | cell growth or viability, MTT | – | 30 µM, 72 h | inhibition | 60.1% |
| O=C(NC(=S)Nc1cccc(O)c1)c1cccs1 | Leishmania major | parasite growth, resazurin | – | promastigote | IC50 | 290 nM |
| COc1ccc(COC[C@@](O)(CNCc2ccccc2)[C@@H]2CC[C@@H](C)C[C@H]2OCc2ccc(OC)cc2)cc1 | HeLa | cell growth or viability, MTT | – | 10 µM, 72 h | inhibition | 93.8% |
| CN[C@H](CC(C)C)C(=O)N[C@H]1C(=O)N[C@@H](CC(N)=O)C(=O)N[C@H]2C(=O)N[C@H]3C(=O)N[C@H](C(=O)N[C@H](C(=O)O)c4cc(O)cc(O)c4-c4cc3ccc4O)[C@H](O)c3ccc(c(Cl)c3)Oc3cc2cc(c3O[C@@H]2O[C@H](CO)[C@@H](O)[C@H](O)[C@H]2O[C@H]2C[C@](C)(N)[C@H](O)[C@H](C)O2)Oc2ccc(cc2Cl)[C@H]1O | Enterococcus faecalis | microbial growth | ATCC29212 | – | MIC | 2 µM (≈ 2.9 µg/mL) |
| C[C@@H]1CC[C@@H]([C@@](O)(CNCc2ccccc2)COCc2ccccc2)[C@H](OCc2ccccc2)C1 | HeLa | cell growth or viability, MTT | – | 30 µM, 72 h | inhibition | 98.2% |
| Cc1cc(NC(=O)C=Cc2ccccc2)cc(-c2ccnc(N3CCC(CO)CC3)c2)c1 | HeLa | cell growth or viability, MTT | – | 5 µM | inhibition | 81.8% |
| Cc1nc(NC(=S)NCc2ccco2)nc(-c2ccccc2)c1C(=O)N1CCC(C(=O)O)CC1 | Leishmania major | parasite growth, resazurin | – | promastigote | IC50 | 180 nM |
| CN[C@@H]1[C@@H](O[C@H]2O[C@H](CO)[C@@H](N)[C@H](O)[C@H]2O)OC2C[C@@H](N)[C@@H](O[C@H]3[C@H](O)[C@@H](O)[C@H](N)C[C@@H]3N)OC2[C@@H]1O (stereo partly shown) | Vibrio alginolyticus | microbial growth | – | 24 h | MIC | > 40 µM |
| C=C(COCc1ccc(F)cc1)[C@@H]1CC[C@@H](C)C[C@H]1OCc1ccc(F)cc1 | HeLa | cell growth or viability, MTT | – | 30 µM, 72 h | inhibition | 61.5% |
| O=C(NC(=S)Nc1nccs1)c1ccco1 | Leishmania major | parasite growth, resazurin | – | promastigote | IC50 | 12900 nM |
